Shown are actives, neighbours in structure and some others; about 2.1% of the full set was active somewhere.
cardiac RTF act = cardiac RTF calcium sensitization | activation, % at 7.2 µM | P19429+P45379 | IANBD-labeled TnC RTF fluorescence at EC20 calcium; 0% EC20 calcium, 100% full calcium | AID 493008 | actives 0.24% (n = 340,000);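 active means activation above the mean over all tested compounds plus 3 SD, cut at about 30% in these data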;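 further: rise in fluorescence read as greater calcium sensitivity of cardiac thin filaments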
RTF Ca sens inh = cardiac RTF calcium desensitization; actives 0.12% (n = 340,000); AID 493244; IANBD-labeled cardiac RTF, Ca2+ fluorescence; inhibition, % at 7.15 µM;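 active means inhibition above the mean inhibition of all tested compounds plus 3 SD, cut at about 17% in these data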;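 further: assay run at fixed EC70 calcium of 1.6 mM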
UCH37 DUB inh = blocks the human deubiquitinase UCH37; Q9Y5K5; purified proteasome/UCH37, Ub-AMC cleavage fluorescence; inhibition, % (concentration not given with the values); actives 0.33% (n = 330,000);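 active means mean inhibition over replicate wells above about 20%, limit read from the data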
Target sequence (Q9Y5K5 whole entry, looked up): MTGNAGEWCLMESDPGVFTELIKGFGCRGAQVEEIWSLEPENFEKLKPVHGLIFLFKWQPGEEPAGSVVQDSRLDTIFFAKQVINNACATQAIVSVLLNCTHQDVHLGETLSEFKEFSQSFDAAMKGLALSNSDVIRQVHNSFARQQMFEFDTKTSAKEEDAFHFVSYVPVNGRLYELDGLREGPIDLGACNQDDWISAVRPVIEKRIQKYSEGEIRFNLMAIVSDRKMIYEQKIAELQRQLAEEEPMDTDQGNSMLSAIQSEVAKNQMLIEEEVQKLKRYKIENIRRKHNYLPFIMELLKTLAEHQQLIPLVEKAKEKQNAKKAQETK
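assay system = human UCH37 enzyme supplied as purified proteasome complex | amount = proteasome at 0.15 nM in the dispensed enzyme solution | schedule = 30 min compound-proteasome preincubation then 25 min substrate reaction, room temperature | measured by = fluorescence, ex 355 nm, em 460 nm | benchmarks = no-proteasome wells (full inhibition) and compound-free wells (no inhibition)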
ARNT TACC3 PPI = disrupts binding between human ARNT and TACC3; Q9Y6A5; AlphaScreen His-ARNT PAS-B/GST-TACC3 binding, luminescence; TACC3 fragment carries E629A point mutation; inhibition, % at 9.99 µM; actives 0.66% (n = 390,000); AID 623870;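 active means mean inhibition of replicates at least 50% and at least half of replicates each reaching 50%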
Mot1-301 SUMO = inhibitors of SUMOylation pathway: yeast Mot1-301 growth rescue; S. cerevisiae Mot1-301 growth rescue, ATP luminescence, 38.5C; percent above DMSO median, 100 means doubled; growth rescue, % at 18.8 µM; actives 1% (n = 320,000);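 active means every valid replicate shows activation above 250% relative to neutral control wells; inactive means the rest, any valid replicate at or below 250%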
Efflux pump mplx = antifungal efflux pump inhibition, Nile Red retention. AID 485275. actives 0.44% (n = 330,000). inhibition, % at 10 µM. S. cerevisiae Candida pump triplex;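 active means plate passing quality check with inhibition over a set limit, or well fluorescence over plate mean plus 4 SD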;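 further: Nile Red retained in pooled yeast measured as flow cytometry median fluorescence; higher means more Nile Red kept so more efflux inhibition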
Yeast cmpd fluor = flagged as fluorescent in efflux inhibitor counter-screen; shares compounds with Efflux pump mplx; S. cerevisiae AD/pABC3, compound fluorescence, flow cytometry; fluorescence ratio to DMSO, % at 10 µM; actives 4% (n = 1,700); AID 588517;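 active means fluorescence ratio to DMSO above its plate's cutoff, the plate mean ratio plus 5 SD, cut at about 210% in these data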;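 further: unstained yeast with no Nile Red so the signal is compound autofluorescence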
Mdr1 pump inh = Candida Mdr1 efflux pump inhibition | shares compounds with Efflux pump mplx | S. cerevisiae AD/CaMDR1, Nile Red efflux, flow cytometry | inhibition, % at 10 µM | actives 1% (n = 1,700) | AID 588518; in the data active means inhibition above about 26%;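 further: higher means more Nile Red retained so more efflux inhibition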
CaCdr2 efflux inh = inhibitors of Candida albicans Cdr2 efflux pump; S. cerevisiae AD/CaCDR2, Nile Red retention, flow cytometry; actives 4% (n = 1,700); Nile Red retention ratio vs DMSO, % at 10 µM; AID 588520; shares compounds with Efflux pump mplx; in the data active means Nile Red retention ratio vs DMSO above about 190%;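 further: higher ratio means more blocking of Cdr2 efflux of the dye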
Cdr1 pump inh = blocks the Candida albicans Cdr1 efflux pump in yeast; S. cerevisiae AD/CaCDR1, Nile Red efflux, flow cytometry; shares compounds with Efflux pump mplx; inhibition, % at 10 µM; AID 588522; actives 1% (n = 1,700);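 active means inhibition above the screen-wide mean plus twice its standard deviation, cut at about 32% in these data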
Numbers stand for hits; . = inactive; / = no result given; + = active, no number; ! = not active in a repeat.

SMILES	cardiac RTF act	RTF Ca sens inh	UCH37 DUB inh	ARNT TACC3 PPI	Mot1-301 SUMO	Efflux pump mplx	Yeast cmpd fluor	Mdr1 pump inh	CaCdr2 efflux inh	Cdr1 pump inh
CCOC(=O)N1CCC(NC(=O)CN2C(=O)CCSc3ccccc32)CC1	.	.	.	.	.	.	.	.	.	.
Cn1ccc(C=N/N=C2/NC(=O)CS2)n1	/	/	.	/	/	/	/	/	/	/
Cc1ccc(NN=C(C#N)C(=N)N2CCCCCC2)cc1	/	/	.	/	/	/	/	/	/	/
COc1ccc(CNS(=O)(=O)c2ccc3c(c2)CCN3C(=O)C2CC2)cc1	.	.	.	.	.	.	/	/	/	/
O=C1N[C@@H](Cc2ccccc2)C(=O)N2[C@H]1C[C@]1([C@]34C[C@H]5C(=O)N[C@@H](Cc6ccccc6)C(=O)N5[C@H]3N(S(=O)(=O)c3ccccc3)c3ccccc34)c3ccccc3N(S(=O)(=O)c3ccccc3)[C@H]21	.	.	.	.	.	0.8	.	.	.	.
Cc1c(C(=O)Nc2ccc3nc(N4CCOCC4)sc3c2)oc2ccccc12	.	.	.	.	.	0.8	.	.	.	.
O=C(C(Cl)Cl)N1CCN(Cc2ccccc2)CC1	.	.	.	.	.	16	.	.	.	.
COc1cc(C(=O)N2CCN(c3cc(Cl)ccc3Cl)CC2)cc(OC)c1OC	.	.	.	.	.	0.6	.	.	.	.
O=C(NN=CC1CCCCC1)c1ccccc1-n1cccc1	/	/	.	/	/	/	/	/	/	/
Cn1cccc1/C=C1\SC(=S)N(NC(=O)c2ccc(F)cc2)C1=O	.	.	.	.	.	.	.	.	.	.
COc1ccc(CCC(=O)NNC(=O)Cn2nc(C)cc2C)cc1	.	.	.	.	.	5.5	.	.	.	.
CCOC(=O)C1=C(c2ccccc2)N=c2sc(=Cc3cccc(O)c3)c(=O)n2C1c1cccs1 (centres undefined)	/	/	.	/	/	/	/	/	/	/
C=C(C)CSc1nnc(CCCCCNC(=O)OC(C)(C)C)o1	.	.	.	.	.	1.0	.	.	.	.
COC(=O)c1nn(-c2ccc(OC)cc2)c(=O)cc1Sc1ccc(C)cc1	/	/	.	/	.	.	/	/	/	/
c1ccc(-c2nnc(N3CCN(c4ccccn4)CC3)c3ccccc23)cc1	.	.	.	.	.	.	/	/	/	/
Clc1ccc(Cn2nc(-c3ccccc3)nc2-c2ccccc2)cc1	.	.	.	.	.	20	.	.	.	.
O=C(CSC1=Nc2ccccc2C2=NC(CC(=O)N3CCN(c4ccccc4)CC3)C(=O)N12)NCC1CCCO1 (centres undefined)	.	.	.	.	.	0.8	.	.	.	.
Cc1cccc(C)c1NC(=O)COC(=O)CCc1ccc(S(=O)(=O)N2CCCCC2)cc1	.	.	.	.	.	18.9	.	.	.	.
Cc1ccc(NC(=O)CSc2nnc3c(n2)[nH]c2ccccc23)cc1	.	.	.	.	.	.	/	/	/	/
O=C(NN=Cc1cn(-c2cccs2)nc1-c1ccccc1)c1ccccc1O	/	/	.	/	/	/	/	/	/	/
Cc1ccc(S(=O)(=O)c2ccc(Cl)cc2)cc1S(N)(=O)=O	.	.	.	.	.	.	/	/	/	/
COc1ccc(OCc2cc(C(=O)NC(C)Cc3ccccn3)no2)c(Cl)c1 (centres undefined)	.	.	.	.	.	1.6	.	.	.	.
O=C(NCCCC1CCCC1)C1CCC(=O)N(Cc2ccc(Cl)cc2)C1 (centres undefined)	.	.	.	.	.	6.4	.	.	.	.
OC(=Cc1ccc2ccccc2n1)c1ccncc1	/	/	.	/	/	/	/	/	/	/
CN(C(=O)CSc1ncccn1)C1CCS(=O)(=O)C1 (centres undefined)	.	.	.	.	.	5.3	.	.	.	.
SMILES	cardiac RTF act	RTF Ca sens inh	UCH37 DUB inh	ARNT TACC3 PPI	Mot1-301 SUMO	Efflux pump mplx	Yeast cmpd fluor	Mdr1 pump inh	CaCdr2 efflux inh	Cdr1 pump inh
CCCOc1ccc(-c2c(C(=O)N/N=C/c3ccccc3)nnn2-c2nonc2N)cc1	.	.	/	.	.	.	.	.	.	.
O=C(CCC(=O)OCCCC(F)(F)C(F)(F)F)NC1CCCCC1	.	.	.	.	.	1.4	.	.	.	.
Clc1ccc(C=NNc2nc(Cl)nc3ccccc23)cc1	/	/	.	/	/	/	/	/	/	/
Cc1c(C=NNC(=O)c2cc3ccccc3o2)c2ccccc2n1C	/	/	.	/	/	/	/	/	/	/
O=C(NCCCN1CCOCC1)C(=O)N/N=C/c1ccccc1O	.	.	/	69	.	0.8	.	.	.	.
Cc1ccc(S(=O)(=O)N(CC(=O)N/N=C/c2cccc3c2OCCO3)c2ccccc2F)cc1	.	.	/	.	.	0.5	.	.	.	.
COc1ccc(C2CC(c3ccccc3C(F)(F)F)=NN2c2ccc(S(N)(=O)=O)cc2)cc1 (centres undefined)	.	.	.	.	/	56	.	.	.	.
Cc1cccc(-c2nc(S(=O)(=O)c3ccc(F)cc3)c(NCCCN3CCOCC3)o2)c1	.	.	.	.	.	7.4	.	.	.	.
CCOC(=O)CC(=O)c1cc(OC)c(OC)c(OC)c1	.	.	.	.	.	0.8	.	.	.	.
CCn1cc(C=NNS(=O)(=O)c2ccc(OC)cc2)c(C)n1	/	/	.	/	/	/	/	/	/	/
O=C(CSc1nnc(-c2ccccc2O)o1)Oc1ccc(Br)cc1	.	.	.	.	.	.	/	/	/	/
Fc1ccccc1C=NNc1ncnc2ccccc12	/	/	.	/	/	/	/	/	/	/
CC(C)c1ccc(C(=O)NC(=S)Nc2ccc3[nH]c(=O)[nH]c3c2)cc1	.	.	.	.	.	.	.	.	.	.
CCCCC(=O)NN=Cc1ccc(-c2ccc([N+](=O)[O-])cc2)o1	/	/	.	/	/	/	/	/	/	/
CCCCCCOC(=O)C[N+](C)(C)CCOC1CC2CCC1(C)C2(C)C (centres undefined)	.	.	.	.	.	2.6	.	.	+	.
COC(=O)[C@H](Cc1ccccc1)NC(=O)c1cc(COc2c(F)cccc2F)on1	.	.	.	.	.	.	.	.	.	.
Cc1cc(C)nc(N=C(N)Nc2cc([N+](=O)[O-])ccc2C)n1	/	/	.	/	/	/	/	/	/	/
CC1CC(=NNC(=S)NCc2ccccc2)CC(C)(C)C1 (centres undefined)	/	/	.	/	/	/	/	/	/	/
O=C(O)C(c1ccccc1)N1C(=O)/C(=C\c2ccc(O)c(O)c2)SC1=S (centres undefined)	.	.	.	/	.	2.0	.	.	.	.

Compound activity (PubChem)
